Columns and labels:
[1] = Aqueous solubility of compound; assay type: physicochemical
[2] = test system: Staphylococcus aureus subsp. aureus MW2; assay: Inhibition of CrtN in Staphylococcus aureus USA400 MW2 assessed as H2O2-induced bacterial death by measuring fold reduction in survival rate at 1 uM preincubated for 24 hrs followed by H2O2 addition measured after 30 mins by serial dilution method
Procedure, shortened: (§1)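 Strain grown in TSB at 37 °C for 24 h with or without 1 μM compound, or with NAC. Cells washed in PBS and set at 4×10^6 CFU per 250 μL. H2O2 added to 1.5% final, then incubated 30 min at 37 °C with shaking at 250 rpm. Reaction quenched with 1000 U/mL catalase; survivors counted by serial dilution CFU on TSA/TSB.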

[3] = test system: Staphylococcus aureus LAC; assay: Inhibition of CrtN in Staphylococcus aureus USA300 LAC assessed as bacterial death by measuring survival rate measured after 6 hrs by serial dilution method (reference value: 12%)
Procedure, shortened: (§2)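 Overnight cultures in PBS (1×10^7 CFU/mL) mixed 1:9 with healthy-volunteer human whole blood (1×10^6 CFU/mL final). Held 6 h at 37 °C; surviving CFU counted by serial dilution plating on TSA/TSB.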

[4] = test system: Staphylococcus aureus LAC; assay: Inhibition of CrtN in Staphylococcus aureus USA300 LAC assessed as H2O2-induced bacterial death by measuring fold reduction in survival rate at 1 uM preincubated for 24 hrs followed by H2O2 addition measured after 30 mins by serial dilution method; procedure, shortened: as §1
[5] = test system: Staphylococcus aureus subsp. aureus MW2; assay: Inhibition of CrtN in Staphylococcus aureus USA400 MW2 assessed as bacterial death by measuring survival rate measured after 6 hrs by serial dilution method (reference value: 20.67%); procedure, shortened: as §2
[6] = test system: Staphylococcus aureus LAC; assay: Inhibition of CrtN in Staphylococcus aureus USA300 LAC assessed as H2O2-induced bacterial death by measuring survival rate at 1 uM preincubated for 24 hrs followed by H2O2 addition measured after 30 mins by serial dilution method (reference value: 24%)
[7] = test system: Staphylococcus aureus subsp. aureus MW2; assay: Inhibition of CrtN in Staphylococcus aureus USA400 MW2 assessed as H2O2-induced bacterial death by measuring survival rate at 1 uM preincubated for 24 hrs followed by H2O2 addition measured after 30 mins by serial dilution method (reference value: 26.3%)
Staphylococcus aureus [8] = assay: Growth inhibition of Staphylococcus aureus USA300 LAC at 0.2 mM measured after overnight incubation; conditions: 200 µM
Staphylococcus aureus [9] = assay: Growth inhibition of Staphylococcus aureus USA400 MW2 at 0.2 mM measured after overnight incubation; conditions: 200 µM
Staphylococcus aureus [10] = assay: Growth inhibition of Staphylococcus aureus Newman at 0.2 mM measured after overnight incubation; conditions: 200 µM
Staphylococcus aureus [11] = assay: Growth inhibition of Staphylococcus aureus Mu50 at 0.2 mM measured after overnight incubation; conditions: 200 µM
[12] = Oral bioavailability in Sprague-Dawley rat at 10 mg/kg after 24 hrs by LC/MS/MS analysis; assay type: ADME, organism-based; conditions: in vivo
Procedure, shortened: (§3)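 Male SD rats (230-260 g), six in total across routes. Compound dissolved in 10% castor oil/water, given orally at 10 mg/kg, with an IV arm at 5 mg/kg for comparison. Blood sampled at various time points over 24 h. Blood concentrations measured by LC-MS/MS.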

[13] = Half life in Sprague-Dawley rat at 5 mg/kg, iv after 24 hrs by LC/MS/MS analysis; assay type: ADME, organism-based; conditions: in vivo
Procedure, shortened: (§4)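 Male SD rats (230-260 g), six in total; compound in 10% castor oil/water given once IV at 5 mg/kg or PO at 10 mg/kg. Blood sampled at various time points over 24 h, and drug concentration measured by LC-MS/MS.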

[14] = Mean residence time (0 to t) in Sprague-Dawley rat at 10 mg/kg, po after 24 hrs by LC/MS/MS analysis; assay type: ADME, organism-based; conditions: in vivo; procedure, shortened: as §4
[15] = AUC (0 to t) in Sprague-Dawley rat at 5 mg/kg, iv after 24 hrs by LC/MS/MS analysis; assay type: ADME, organism-based; design: dose 5 mg/kg, time < 24 hr, route intravenous; conditions: in vivo; procedure, shortened: as §4
[16] = Tmax in Sprague-Dawley rat at 5 mg/kg, iv after 24 hrs by LC/MS/MS analysis; assay type: ADME, organism-based; conditions: in vivo
Procedure, shortened: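 Male SD rats (230-260 g), six in total across routes. Single intravenous dose of 5 mg/kg in 10% castor oil/water. Blood sampled at various time points over 24 h. Compound concentration in blood quantified by LC-MS/MS.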

[17] = Mean residence time (0 to infinity) in Sprague-Dawley rat at 10 mg/kg, po after 24 hrs by LC/MS/MS analysis; assay type: ADME, organism-based; conditions: in vivo; procedure, shortened: as §4
[18] = Half life in Sprague-Dawley rat at 10 mg/kg, po after 24 hrs by LC/MS/MS analysis; assay type: ADME, organism-based; conditions: in vivo; procedure, shortened: as §4
[19] = Mean residence time (0 to t) in Sprague-Dawley rat at 5 mg/kg, iv after 24 hrs by LC/MS/MS analysis; assay type: ADME, organism-based; conditions: in vivo; procedure, shortened: as §4
[20] = AUC (0 to t) in Sprague-Dawley rat at 10 mg/kg, po after 24 hrs by LC/MS/MS analysis; assay type: ADME, organism-based; design: dose 10 mg/kg, time < 24 hr, route oral; conditions: in vivo; procedure, shortened: as §4
[21] = AUC (0 to infinity) in Sprague-Dawley rat at 10 mg/kg, po after 24 hrs by LC/MS/MS analysis; assay type: ADME, organism-based; design: dose 10 mg/kg, time infinity, route oral; conditions: in vivo; procedure, shortened: as §4
[22] = Cmax in Sprague-Dawley rat at 10 mg/kg, po after 24 hrs by LC/MS/MS analysis; assay type: ADME, organism-based; design: dose 10 mg/kg, route oral; conditions: in vivo; procedure, shortened: as §4
[23] = Tmax in Sprague-Dawley rat at 10 mg/kg, po after 24 hrs by LC/MS/MS analysis; assay type: ADME, organism-based; conditions: in vivo; procedure, shortened: as §3
[24] = Cmax in Sprague-Dawley rat at 5 mg/kg, iv after 24 hrs by LC/MS/MS analysis; assay type: ADME, organism-based; design: dose 5 mg/kg, route intravenous; conditions: in vivo; procedure, shortened: as §4
[25] = AUC (0 to infinity) in Sprague-Dawley rat at 5 mg/kg, iv after 24 hrs by LC/MS/MS analysis; assay type: ADME, organism-based; design: dose 5 mg/kg, time infinity, route intravenous; conditions: in vivo; procedure, shortened: as §4
[26] = Mean residence time (0 to infinity) in Sprague-Dawley rat at 5 mg/kg, iv after 24 hrs by LC/MS/MS analysis; assay type: ADME, organism-based; conditions: in vivo; procedure, shortened: as §4

Row | SMILES | solubility [1] | other results
1 | CN(C/C=C/C=C/c1ccc(-c2ccccc2)cc1)Cc1ccc2c(c1)OCCC2.O=C(O)C(O)C(O)C(=O)O | 4600 µg/mL | –
2 | CN(C/C=C/c1ccc(-c2ccccc2)cc1)Cc1ccc2c(c1)CCO2.O=C(O)/C=C\C(=O)O | 1200 µg/mL | –
3 | CN(C/C=C/c1ccc(C(F)(F)F)cc1)Cc1ccc2c(c1)CCCC2.Cl | 700 µg/mL | –
4 | CN(C/C=C/c1ccc(C(F)(F)F)cc1F)Cc1ccc2c(c1)OCCC2.Cl | 15200 µg/mL | –
5 | CC(=O)O.CN(C/C=C/C=C/c1ccc(-c2ccccc2)cc1)Cc1ccc2c(c1)OCCC2 | 4100 µg/mL | –
6 | CN(C/C=C/C=C/c1ccc(-c2ccccc2)cc1)Cc1ccc2c(c1)OCCC2 | – | fold change (FC) [2]: 10; Survival [3]: 0.23%; fold change (FC) [4]: 10; Survival [5]: 0.53%
7 | CN(C/C=C/C=C/c1ccc(-c2ccccc2)cc1)Cc1ccc2c(c1)OCCC2.O=C(O)/C=C\C(=O)O | 1300 µg/mL | –
8 | CCOc1ccc(/C=C/CN(C)Cc2ccc3c(c2)OCCC3)cc1.Cl | 10200 µg/mL | –
9 | CC(=O)N[C@@H](CS)C(=O)O | – | Survival [6]: 54.7%; Survival [7]: 57%
10 | CN(C/C=C/c1ccc(Br)cc1)Cc1ccc2c(c1)CCCCC2.Cl | 600 µg/mL | –
11 | CC(O)C(=O)O.CN(C/C=C/C=C/c1ccc(-c2ccccc2)cc1)Cc1ccc2c(c1)OCCC2 | 6500 µg/mL | –
12 | CN(C/C=C/c1ccc(-c2ccccc2)cc1)Cc1ccc2c(c1)CCO2.O=C(O)C(O)C(O)C(=O)O | 5700 µg/mL | –
13 | CN(C/C=C/C=C/c1ccc(-c2ccccc2)cc1)Cc1ccc2c(c1)OCCC2.O=S(=O)(O)O | 1100 µg/mL | –
14 | CN(C/C=C/C=C/c1ccc(-c2ccccc2)cc1)Cc1ccc2c(c1)OCCC2.O=P(O)(O)O | 12900 µg/mL | –
15 | CN(C/C=C/c1ccc(C(F)(F)F)cc1F)Cc1ccc2c(c1)CCO2.Cl | 16300 µg/mL | –
16 | CN(C/C=C/c1ccc(-c2ccccc2)cc1)Cc1ccc2c(c1)CCO2.O=C(O)C(F)(F)F | 1500 µg/mL | –
17 | Br.CN(C/C=C/C=C/c1ccc(-c2ccccc2)cc1)Cc1ccc2c(c1)OCCC2 | 2800 µg/mL | –
18 | CN(C/C=C/c1ccc(Cl)cc1)Cc1ccc2c(c1)CCCCC2.Cl | 1200 µg/mL | –
19 | CN(C/C=C/c1ccc(Cl)cc1)Cc1ccc2c(c1)OCCC2.Cl | 11500 µg/mL | –
20 | CN(C/C=C/c1ccc(C(F)F)cc1)Cc1ccc2c(c1)OCCC2.Cl | 16300 µg/mL | –
21 | CN(C/C=C/C=C/c1ccc(-c2ccccc2)cc1)Cc1ccc2c(c1)OCCC2.Cl | 3800 µg/mL | growth inhibition (GI) (Staphylococcus aureus [8]): Non-Toxic; growth inhibition (GI) (Staphylococcus aureus [9]): Non-Toxic; growth inhibition (GI) (Staphylococcus aureus [10]): Non-Toxic; growth inhibition (GI) (Staphylococcus aureus [11]): Non-Toxic

Row | SMILES | solubility [1] | other results
22 | CN(C/C=C/c1ccc(Br)cc1)Cc1ccc2c(c1)CCCC2.Cl | 2000 µg/mL | –
23 | CN(C/C=C/c1ccc(Cl)cc1)Cc1ccc2c(c1)CCCC2.Cl | 1900 µg/mL | –
24 | COc1ccc(/C=C/CN(C)Cc2ccc3c(c2)CCCCC3)cc1.Cl | 1400 to 4100 µg/mL | –
25 | CN(C/C=C/C=C/c1ccc(-c2ccccc2)cc1)Cc1ccc2c(c1)OCCC2.O=C(O)CCC(=O)O | 2300 µg/mL | –
26 | CN(C/C=C/c1ccc(C(F)(F)F)cc1)Cc1ccc2c(c1)CCO2.Cl | 14600 µg/mL | –
27 | CCOc1ccc(/C=C/CN(C)Cc2ccc3c(c2)CCO3)cc1.Cl | 11600 µg/mL | –
28 | CN(C/C=C/c1ccc(-c2ccccc2)cc1)Cc1ccc2c(c1)CCO2 | – | fold change (FC) [2]: 10; Survival [3]: 0.12%; fold change (FC) [4]: 10; Survival [5]: 0.2%
29 | CN(C/C=C/C=C/c1ccc(-c2ccccc2)cc1)Cc1ccc2c(c1)OCCC2.O=C(O)CC(O)(CC(=O)O)C(=O)O | 1600 µg/mL | –
30 | CN(C/C=C/c1ccc(-c2ccccc2)cc1)Cc1ccc2c(c1)CCO2.O=C(O)CC(O)(CC(=O)O)C(=O)O | 2300 µg/mL | –
31 | CN(C/C=C/C=C/c1ccc(-c2ccccc2)cc1)Cc1ccc2c(c1)OCCC2.O=C(O)C(F)(F)F | 1700 µg/mL | –
32 | CN(C/C=C/c1ccc(C(F)(F)F)cc1)Cc1ccc2c(c1)OCCC2.Cl | 13200 µg/mL | –
33 | CC(O)C(=O)O.CN(C/C=C/c1ccc(-c2ccccc2)cc1)Cc1ccc2c(c1)CCO2 | 6200 µg/mL | –
34 | CN(C/C=C/c1ccc(-c2ccccc2)cc1)Cc1ccc2c(c1)CCO2.O=C(O)CCC(=O)O | 3300 µg/mL | –
35 | Br.CN(C/C=C/c1ccc(-c2ccccc2)cc1)Cc1ccc2c(c1)CCO2 | 2200 µg/mL | –
36 | CN(C/C=C/c1ccc(C(F)(F)F)cc1)Cc1ccc2c(c1)CCCCC2.Cl | 2600 µg/mL | –
37 | COc1ccc(/C=C/CN(C)Cc2ccc3c(c2)CCCC3)cc1.Cl | 900 µg/mL | –
38 | CN(C/C=C/c1ccc(-c2ccccc2)cc1)Cc1ccc2c(c1)CCO2.Cl | 4400 µg/mL | bioavailability [12]: 6.5%; growth inhibition (GI) (Staphylococcus aureus [8]): Non-Toxic; half-life [13]: 2.27 h; MRT last at 24 h [14]: 2.61 h; growth inhibition (GI) (Staphylococcus aureus [9]): Non-Toxic; AUC(0-t) at 24 h [15]: 1330 ng·h/mL; Tmax [16]: 4.98 min; MRT inf [17]: 3.28 h; half-life [18]: 1.7 h; MRT last at 24 h [19]: 0.9 h; AUC(0-t) at 24 h [20]: 156 ng·h/mL; AUC(0-inf) [21]: 177 ng·h/mL; Cmax [22]: 41.8 ng/mL; growth inhibition (GI) (Staphylococcus aureus [10]): Non-Toxic; growth inhibition (GI) (Staphylococcus aureus [11]): Non-Toxic; Tmax [23]: 2 h; Cmax [24]: 2040 ng/mL; AUC(0-inf) [25]: 1360 ng·h/mL; MRT inf [26]: 1.13 h
39 | CN(C/C=C/c1ccc(-c2ccccc2)cc1)Cc1ccc2c(c1)CCO2.O=S(=O)(O)O | 1800 µg/mL | –
40 | CC(=O)O.CN(C/C=C/c1ccc(-c2ccccc2)cc1)Cc1ccc2c(c1)CCO2 | 4700 µg/mL | –
41 | CN(C/C=C/c1ccc(-c2ccccc2)cc1)Cc1ccc2c(c1)CCO2.O=P(O)(O)O | 16200 µg/mL | –
